Active and inactive are the calls of the source. No cut-off for these calls is given here.
Experiments:
SOS1-KRAS = SOS1-KRAS (Homo sapiens, UniProt Q07889); test: Inhibition of N-terminal GST-tagged recombinant human KRAS G12C mutant (1 to 169 residues) expressed in Escherichia coli/N-terminal His10-tagged wild-type recombinant human SOS1 catalytic domain (564 to 1049 residues) expressed in Escherichia coli protein-protein interaction preincubated for 2 mins with KRAS followed by SOS1 addition measured after 60 mins in presence of anti-6His-XL665 by HTRF analysis
Homo sapiens [1] = species on record: Homo sapiens; test: Stabilization of N-terminal His10-tagged 15N-labeled recombinant human KRAS G12C/C118S mutant (1 to 169 residues) expressed in Escherichia coli/N-terminal His10-tagged wild-type recombinant human SOS1 catalytic domain (564 to 1049 residues) expressed in Escherichia coli at 1 mM incubated for 30 mins by 2D-NMR analysis
Homo sapiens [2] = species on record: Homo sapiens; test: (§1) Stabilization of N-terminal His10-tagged recombinant human KRAS G12C/C118S mutant (1 to 169 residues) expressed in Escherichia coli/N-terminal His10-tagged wild-type recombinant human SOS1 catalytic domain (564 to 1049 residues) expressed in Escherichia coli by HTRF analysis
Method in brief: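 HTRF equilibrium-binding read-out of KRASG12C_C118S with SOS1cat, detected by fluorescently labelled antibodies including a terbium donor. Signal normalized with DMSO control as 100% and no-SOS1cat wells as 0%. Data are mean ± SD, n = 4.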

Homo sapiens [3] = species on record: Homo sapiens; test: as §1, with “coli/Series S C1 sensor chip-immobilized biotinylated N-terminal” for “coli/N-terminal”, “coli at 100 to 500 uM measured for 360 secs” for “coli”, “SPR” for “HTRF”; details: dose 100-500 µM, time 360.0 sec
Method in brief: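 SOS1cat is immobilized on the chip, and 250 nM KRASG12C_C118S is flowed over with or without test compound. Compound alone at 100, 250 and 500 µM is also injected to gauge unspecific binding to SOS1cat. Buffer injection serves as the blank.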

[4] = target: Epidermal growth factor receptor (Homo sapiens, UniProt P00533); test: Inhibition of human EGFR using biotin-aminohexyl-AEEEEYFELVAKKK as substrate preincubated for 15 mins followed by substrate/ATP addition measured after 20 mins by FRET assay
Sequence of Epidermal growth factor receptor (P00533 whole entry): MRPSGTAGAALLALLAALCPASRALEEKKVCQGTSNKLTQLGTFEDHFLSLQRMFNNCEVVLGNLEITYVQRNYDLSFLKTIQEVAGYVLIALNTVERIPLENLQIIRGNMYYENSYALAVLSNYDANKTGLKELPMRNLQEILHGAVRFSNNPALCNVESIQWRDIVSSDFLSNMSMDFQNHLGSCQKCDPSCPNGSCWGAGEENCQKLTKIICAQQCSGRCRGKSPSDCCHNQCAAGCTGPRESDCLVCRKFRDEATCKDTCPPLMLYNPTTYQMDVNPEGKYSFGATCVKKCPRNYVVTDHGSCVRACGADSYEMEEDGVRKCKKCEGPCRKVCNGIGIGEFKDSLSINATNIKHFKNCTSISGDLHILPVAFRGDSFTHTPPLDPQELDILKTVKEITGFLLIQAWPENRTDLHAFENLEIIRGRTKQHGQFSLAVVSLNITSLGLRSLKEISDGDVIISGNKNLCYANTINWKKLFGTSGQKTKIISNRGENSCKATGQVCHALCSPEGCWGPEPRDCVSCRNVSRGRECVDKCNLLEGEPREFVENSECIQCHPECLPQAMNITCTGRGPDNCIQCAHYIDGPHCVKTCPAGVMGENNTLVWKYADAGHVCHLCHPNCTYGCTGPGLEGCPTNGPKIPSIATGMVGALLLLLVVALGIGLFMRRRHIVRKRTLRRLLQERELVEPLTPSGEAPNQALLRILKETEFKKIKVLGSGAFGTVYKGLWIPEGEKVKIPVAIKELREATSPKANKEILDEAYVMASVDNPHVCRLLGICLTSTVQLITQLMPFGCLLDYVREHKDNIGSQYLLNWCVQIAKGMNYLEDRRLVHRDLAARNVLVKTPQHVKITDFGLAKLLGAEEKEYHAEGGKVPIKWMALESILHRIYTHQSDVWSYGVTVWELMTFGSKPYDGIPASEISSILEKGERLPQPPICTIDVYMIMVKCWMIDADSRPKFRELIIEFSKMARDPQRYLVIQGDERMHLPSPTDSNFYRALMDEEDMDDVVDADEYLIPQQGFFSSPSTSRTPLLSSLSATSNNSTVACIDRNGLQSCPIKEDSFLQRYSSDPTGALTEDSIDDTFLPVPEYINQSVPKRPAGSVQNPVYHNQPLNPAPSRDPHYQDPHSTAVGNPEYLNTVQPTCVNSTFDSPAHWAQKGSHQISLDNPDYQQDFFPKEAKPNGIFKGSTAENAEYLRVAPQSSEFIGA

Sequence of SOS1-KRAS (Q07889 whole entry, looked up, stated change not applied, the tested form may be a part): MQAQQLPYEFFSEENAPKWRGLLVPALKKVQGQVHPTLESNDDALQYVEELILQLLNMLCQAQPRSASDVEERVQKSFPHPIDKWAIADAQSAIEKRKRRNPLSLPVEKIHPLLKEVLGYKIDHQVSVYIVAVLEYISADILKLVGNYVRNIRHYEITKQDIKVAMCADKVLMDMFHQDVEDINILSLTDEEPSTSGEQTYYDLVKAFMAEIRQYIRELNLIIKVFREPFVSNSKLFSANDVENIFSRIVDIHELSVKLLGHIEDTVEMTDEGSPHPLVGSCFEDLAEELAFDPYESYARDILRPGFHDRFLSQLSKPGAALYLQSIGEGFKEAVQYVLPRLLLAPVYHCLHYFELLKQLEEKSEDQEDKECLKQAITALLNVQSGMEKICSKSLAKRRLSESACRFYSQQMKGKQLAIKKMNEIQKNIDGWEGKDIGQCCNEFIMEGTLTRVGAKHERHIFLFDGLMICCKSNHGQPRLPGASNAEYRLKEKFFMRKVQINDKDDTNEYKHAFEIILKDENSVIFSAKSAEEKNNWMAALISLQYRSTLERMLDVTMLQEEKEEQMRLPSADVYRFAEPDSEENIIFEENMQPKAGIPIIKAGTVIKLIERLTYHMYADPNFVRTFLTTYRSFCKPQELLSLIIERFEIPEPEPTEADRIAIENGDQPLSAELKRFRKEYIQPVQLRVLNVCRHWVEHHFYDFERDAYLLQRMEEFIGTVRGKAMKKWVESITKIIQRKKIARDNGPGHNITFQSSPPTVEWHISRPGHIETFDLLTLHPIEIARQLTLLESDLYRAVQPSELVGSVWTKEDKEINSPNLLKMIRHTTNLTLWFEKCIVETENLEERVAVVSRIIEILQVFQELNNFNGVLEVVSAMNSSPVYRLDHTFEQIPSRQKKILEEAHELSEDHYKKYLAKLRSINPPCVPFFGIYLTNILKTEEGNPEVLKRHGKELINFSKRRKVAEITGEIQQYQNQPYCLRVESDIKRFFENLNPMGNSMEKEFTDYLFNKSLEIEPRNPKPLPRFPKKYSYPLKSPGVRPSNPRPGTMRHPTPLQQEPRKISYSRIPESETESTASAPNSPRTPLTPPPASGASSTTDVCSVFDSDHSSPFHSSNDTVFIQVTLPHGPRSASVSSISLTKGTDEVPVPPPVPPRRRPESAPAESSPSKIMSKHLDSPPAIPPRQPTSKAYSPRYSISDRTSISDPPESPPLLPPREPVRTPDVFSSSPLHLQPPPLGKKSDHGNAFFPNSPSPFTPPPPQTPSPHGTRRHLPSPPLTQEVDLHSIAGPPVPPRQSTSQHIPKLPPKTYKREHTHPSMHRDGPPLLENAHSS

COCCNCc1ccccc1-c1ccc(C(C)Nc2nc(C)nc3cc(OC)c(OC)cc23)s1 (configuration not stated)
IC50 (SOS1-KRAS): 100 nM

COc1cc2nc(C)nc(NC(C)c3ccc(-c4ccccc4CO)s3)c2cc1OC (configuration not stated)
IC50 (SOS1-KRAS): 280 nM

NCCCc1ccc(Cl)cc1
Activity (Homo sapiens [1]): Active | Activity (Homo sapiens [2]): Active | Activity (Homo sapiens [3]): Active

COc1cc2nc(C)nc(N(C)[C@H](C)c3cccc(Br)c3)c2cc1OC
IC50 [4]: > 20 µM | IC50 (SOS1-KRAS): > 20000 nM

O=C(CO)N1CCc2ccccc2C1
Activity (Homo sapiens [1]): inactive | Activity (Homo sapiens [2]): inactive | Activity (Homo sapiens [3]): inactive

COc1cc2nc(C)nc(N[C@H](C)c3cccc(Br)c3)c2cc1OC
IC50 [4]: > 20 µM | IC50 (SOS1-KRAS): 170 nM

COc1cc2nc(C)nc(NC(C)c3ccc(-c4ccccc4CN4CCC4)s3)c2cc1OC (configuration not stated)
IC50 (SOS1-KRAS): 76 nM

COc1cc2nc(C)nc(NC(C)c3ccc(-c4ccccc4C(N)=O)s3)c2cc1OC (configuration not stated)
IC50 (SOS1-KRAS): 3210 nM

COc1cc2nc(N(C)C)nc(N[C@H](C)c3cccc4ccccc34)c2cc1OC
IC50 [4]: > 20 µM | IC50 (SOS1-KRAS): 800 nM

COc1cc2nc(C)nc(NC(C)c3ccc(-c4ccccc4CN(C)C)s3)c2cc1OC (configuration not stated)
IC50 (SOS1-KRAS): 40 nM

COc1cc2nc(C)nc(NC(C)c3ccc(-c4ccccc4CNCCO)s3)c2cc1OC (configuration not stated)
IC50 (SOS1-KRAS): 46 nM

CCN(CC)Cc1ccccc1-c1ccc(C(C)Nc2nc(C)nc3cc(OC)c(OC)cc23)s1 (configuration not stated)
IC50 (SOS1-KRAS): 170 nM

COc1cc2ccnc(N[C@H](C)c3cccc4ccccc34)c2cc1OC
IC50 [4]: > 20 µM | IC50 (SOS1-KRAS): 12200 nM

COc1cc2nc(C)nc(NC(C)c3ccc(-c4ccccc4CN(C)CCO)s3)c2cc1OC (configuration not stated)
IC50 (SOS1-KRAS): 47 nM

COc1cc2nc(C)nc(NC(C)c3ccc(-c4ccccc4S(C)(=O)=O)s3)c2cc1OC (configuration not stated)
IC50 (SOS1-KRAS): 1410 nM

CCNCc1ccccc1-c1ccc(C(C)Nc2nc(C)nc3cc(OC)c(OC)cc23)s1 (configuration not stated)
IC50 (SOS1-KRAS): 55 nM

COc1cc2nc(C)nc(NC(C)c3ccc(-c4ccccc4[C@@H](C)N)s3)c2cc1OC (some centres not stated)
IC50 (SOS1-KRAS): 200 nM

COc1cc2nc(C)nc(NC(C)c3ccc(-c4ccccc4C#N)s3)c2cc1OC (configuration not stated)
IC50 (SOS1-KRAS): 590 nM

COc1cc2nc(C(F)(F)F)nc(N[C@H](C)c3cccc4ccccc34)c2cc1OC
IC50 [4]: > 20 µM | IC50 (SOS1-KRAS): 1450 nM

COc1cc2nc(C)nc(N[C@H](C)c3cccc4ccccc34)c2cc1OC
IC50 [4]: > 20 µM

COc1cc2nc(C)nc(NC(C)c3ccc(-c4ccccc4CCN)s3)c2cc1OC (configuration not stated)
IC50 (SOS1-KRAS): 51 nM

COc1cc2nc(C)nc(NC(C)c3ccc(-c4ccccc4CNCc4ccccc4)s3)c2cc1OC (configuration not stated)
IC50 (SOS1-KRAS): 470 nM

COc1cc2nc(C)nc(NC(C)c3ccc(-c4ccccc4CNCC(F)F)s3)c2cc1OC (configuration not stated)
IC50 (SOS1-KRAS): 780 nM

COc1cc2nc(C)nc(NC(C)c3ccc(-c4ccccc4CN4CC(F)C4)s3)c2cc1OC (configuration not stated)
IC50 (SOS1-KRAS): 410 nM

COc1cc2nc(C)nc(NC(C)c3ccc(-c4ccc(F)cc4CNC(C)=O)s3)c2cc1OC (configuration not stated)
IC50 (SOS1-KRAS): 590 nM

COc1cc2nc(C)nc(NC(C)c3ccc(-c4ccccc4CN)s3)c2cc1OC (configuration not stated)
IC50 (SOS1-KRAS): 80 nM

COc1cc2nc(C)nc(NC(C)c3ccc(-c4ccccc4S(=O)(=O)N(C)C)s3)c2cc1OC (configuration not stated)
IC50 (SOS1-KRAS): 2160 nM

CCCCNCc1ccccc1-c1ccc(C(C)Nc2nc(C)nc3cc(OC)c(OC)cc23)s1 (configuration not stated)
IC50 (SOS1-KRAS): 98 nM

COc1cc2nccc(N[C@H](C)c3cccc4ccccc34)c2cc1OC
IC50 (SOS1-KRAS): 2590 nM

CNCc1ccccc1-c1ccc(C(C)Nc2nc(C)nc3cc(OC)c(OC)cc23)s1 (configuration not stated)
IC50 (SOS1-KRAS): 41 nM

COc1cc2nc(C)nc(NC(C)c3ccc(-c4ccccc4C(C)(C)N)s3)c2cc1OC (configuration not stated)
IC50 (SOS1-KRAS): 400 nM

COc1cc2nc(C)nc(NC(C)c3ccc(-c4ccccc4CNCC(F)(F)F)s3)c2cc1OC (configuration not stated)
IC50 (SOS1-KRAS): 3150 nM

COc1cc2nc(C)nc(NC(C)c3ccc(-c4ccccc4[C@H](C)N)s3)c2cc1OC (some centres not stated)
IC50 (SOS1-KRAS): 230 nM

Source: ChEMBL document CHEMBL5678818, “Discovery of potent SOS1 inhibitors that block RAS activation via disruption of the RAS-SOS1 interaction” (Proc Natl Acad Sci U S A, 2019)
